Values after ≈ are worked out from the molar mass of the structure shown.
Tests used:
Type in all cases: functional
Enterobacter cloacae = experiment: Minimum inhibitory concentration in vitro against Enterobacter cloacae MA 2646
Staphylococcus aureus [1] = experiment: Minimum inhibitory concentration was evaluated in vitro against Staphylococcus aureus UC 76
Summary of the method: (§1)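 Standard microtitration broth assay against a panel of 10 Gram-positive and Gram-negative organisms. MIC read in µg/mL and averaged over multiple experiments.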

Streptococcus pyogenes [2] = experiment: Minimum inhibitory concentration was evaluated in vitro against Streptococcus pyogenes C 203; summary of the method: as §1
Streptococcus pneumoniae = experiment: Minimum inhibitory concentration was evaluated in vitro against Streptococcus pneumoniae SV-1; summary of the method: as §1
Staphylococcus aureus [3] = experiment: Minimum inhibitory concentration was evaluated in vitro against Staphylococcus aureus H 228; summary of the method: as §1
Klebsiella pneumoniae = experiment: Minimum inhibitory concentration was evaluated in vitro against Klebsiella pneumoniae MGH2; summary of the method: as §1
Escherichia coli = experiment: Antibacterial activity in vitro against Escherichia coli Vogel; summary of the method: as §1
Enterococcus faecalis = experiment: Minimum inhibitory concentration was evaluated in vitro against Enterococcus faecalis MGH-2; summary of the method: as §1
Streptococcus pyogenes [4] = experiment: Antibacterial activity measured as mouse protection against Streptococcus pyogenes C 203 after subcutaneous administration; conditions: for ED50: Streptococcus pyogenes, C 203, sc, read-out: PD50
Pseudomonas aeruginosa = experiment: Minimum inhibitory concentration was evaluated in vitro against Pseudomonas aeruginosa UI-18; summary of the method: as §1
Providencia rettgeri = experiment: Minimum inhibitory concentration was evaluated in vitro against Providencia rettgeri M1771; summary of the method: as §1
Streptococcus pyogenes [5] = experiment: Compounds were evaluated in vivo for antibacterial activity for mouse protection against Streptococcus pyogenes C 203 after oral administration; conditions: for ED50: Streptococcus pyogenes, C 203, po, read-out: PD50
[6] = Enterobacter cloacae, read-out: MIC
[7] = Staphylococcus aureus, read-out: MIC
[8] = Streptococcus pyogenes, read-out: MIC
[9] = Streptococcus pneumoniae, read-out: MIC
[10] = Klebsiella pneumoniae, read-out: MIC
[11] = Escherichia coli, read-out: MIC
[12] = Enterococcus faecalis, read-out: MIC
[13] = Pseudomonas aeruginosa, read-out: MIC
[14] = Providencia rettgeri, read-out: MIC

## COc1c(N2CC[C@@H]([C@H](C)N)C2)c(F)cc2c(=O)c(C(=O)O)cn(C3CC3)c12
Enterobacter cloacae; [6]
  MIC: 0.8 µg/mL (≈ 2.05 µM)
Staphylococcus aureus [1]; [7]
  MIC: 0.013 µg/mL (≈ 0.0334 µM)
Streptococcus pyogenes [2]; [8]
  MIC: 0.025 µg/mL (≈ 0.0642 µM)
Streptococcus pneumoniae; [9]
  MIC: 0.025 µg/mL (≈ 0.0642 µM)
Staphylococcus aureus [3]; [7]
  MIC: 0.05 µg/mL (≈ 0.128 µM)
Klebsiella pneumoniae; [10]
  MIC: 0.4 µg/mL (≈ 1.03 µM)
Escherichia coli; [11]
  MIC: 0.4 µg/mL (≈ 1.03 µM)
Enterococcus faecalis; [12]
  MIC: 0.05 µg/mL (≈ 0.128 µM)
Streptococcus pyogenes [4]
  ED50: 6 mg/kg
Pseudomonas aeruginosa; [13]
  MIC: 1.6 µg/mL (≈ 4.11 µM)
Providencia rettgeri; [14]
  MIC: 0.4 µg/mL (≈ 1.03 µM)

## CN[C@H](C)[C@@H]1CCN(c2c(F)cc3c(=O)c(C(=O)O)cn(C4CC4)c3c2C(F)(F)F)C1
Streptococcus pyogenes [5]
  ED50: 3 mg/kg
Enterobacter cloacae; [6]
  MIC: 0.4 µg/mL (≈ 0.906 µM)
Staphylococcus aureus [1]; [7]
  MIC: 0.025 µg/mL (≈ 0.0566 µM)
Streptococcus pyogenes [2]; [8]
  MIC: 0.05 µg/mL (≈ 0.113 µM)
Streptococcus pneumoniae; [9]
  MIC: 0.05 µg/mL (≈ 0.113 µM)
Staphylococcus aureus [3]; [7]
  MIC: 0.05 µg/mL (≈ 0.113 µM)
Klebsiella pneumoniae; [10]
  MIC: 1.6 µg/mL (≈ 3.62 µM)
Escherichia coli; [11]
  MIC: 0.2 µg/mL (≈ 0.453 µM)
Enterococcus faecalis; [12]
  MIC: 0.1 µg/mL (≈ 0.227 µM)
Streptococcus pyogenes [4]
  ED50: 2 mg/kg
Pseudomonas aeruginosa; [13]
  MIC: 6.3 µg/mL (≈ 14.3 µM)
Providencia rettgeri; [14]
  MIC: 3.1 µg/mL (≈ 7.02 µM)

## CN[C@@H](C)[C@@H]1CCN(c2nc3c(cc2F)c(=O)c(C(=O)O)cn3C2CC2)C1
Streptococcus pyogenes [5]
  PD50: 11 mg/kg
Enterobacter cloacae
  MIC: 0.1 µg/mL (≈ 0.267 µM)
Staphylococcus aureus [1]
  MIC: 0.05 µg/mL (≈ 0.134 µM)
Streptococcus pyogenes [2]
  MIC: 0.1 µg/mL (≈ 0.267 µM)
Streptococcus pneumoniae
  MIC: 0.1 µg/mL (≈ 0.267 µM)
Staphylococcus aureus [3]
  MIC: 0.2 µg/mL (≈ 0.534 µM)
Klebsiella pneumoniae
  MIC: 0.2 µg/mL (≈ 0.534 µM)
Escherichia coli
  MIC: 0.1 µg/mL (≈ 0.267 µM)
Enterococcus faecalis
  MIC: 0.2 µg/mL (≈ 0.534 µM)
Streptococcus pyogenes [4]
  PD50: 5 mg/kg
Pseudomonas aeruginosa
  MIC: 1.6 µg/mL (≈ 4.27 µM)
Providencia rettgeri
  MIC: 0.8 µg/mL (≈ 2.14 µM)

## CN[C@@H](C)[C@H]1CCN(c2c(F)c(N)c3c(=O)c(C(=O)O)cn(C4CC4)c3c2F)C1
Enterobacter cloacae; [6]
  MIC: 0.4 µg/mL (≈ 0.984 µM)
Staphylococcus aureus [1]; [7]
  MIC: 0.4 µg/mL (≈ 0.984 µM)
Streptococcus pyogenes [2]; [8]
  MIC: 1.6 µg/mL (≈ 3.94 µM)
Streptococcus pneumoniae; [9]
  MIC: 0.8 µg/mL (≈ 1.97 µM)
Staphylococcus aureus [3]; [7]
  MIC: 0.8 µg/mL (≈ 1.97 µM)
Klebsiella pneumoniae; [10]
  MIC: 0.8 µg/mL (≈ 1.97 µM)
Escherichia coli; [11]
  MIC: 0.4 µg/mL (≈ 0.984 µM)
Enterococcus faecalis; [12]
  MIC: 1.6 µg/mL (≈ 3.94 µM)
Pseudomonas aeruginosa; [13]
  MIC: 3.1 µg/mL (≈ 7.63 µM)
Providencia rettgeri; [14]
  MIC: 1.6 µg/mL (≈ 3.94 µM)

## CC(N)C1CCN(c2c(F)cc3c(=O)c(C(=O)O)cn(C4CC4)c3c2C(F)(F)F)C1 (stereo in doubt; 36F-R,R)
Streptococcus pyogenes [5]
  PD50: 3 mg/kg
Enterobacter cloacae; [6]
  MIC: 0.4 µg/mL (≈ 0.936 µM)
Staphylococcus aureus [1]
  MIC: 0.025 µg/mL (≈ 0.0585 µM)
Streptococcus pyogenes [2]
  MIC: 0.1 µg/mL (≈ 0.234 µM)
Streptococcus pneumoniae
  MIC: 0.1 µg/mL (≈ 0.234 µM)
Staphylococcus aureus [3]
  MIC: 0.1 µg/mL (≈ 0.234 µM)
Klebsiella pneumoniae
  MIC: 0.8 µg/mL (≈ 1.87 µM)
Escherichia coli
  MIC: 0.8 µg/mL (≈ 1.87 µM)
Enterococcus faecalis
  MIC: 0.2 µg/mL (≈ 0.468 µM)
Streptococcus pyogenes [4]
  PD50: 2 mg/kg
Pseudomonas aeruginosa
  MIC: 6.3 µg/mL (≈ 14.7 µM)
Providencia rettgeri; [14]
  MIC: 0.8 µg/mL (≈ 1.87 µM)

## CCN[C@@H](C)[C@@H]1CCN(c2c(F)c(N)c3c(=O)c(C(=O)O)cn(C4CC4)c3c2F)C1 (stereo in doubt; 32H-S,S)
Streptococcus pyogenes [5]
  PD50: 13 mg/kg
Enterobacter cloacae
  MIC: 0.4 µg/mL (≈ 0.951 µM)
Staphylococcus aureus [1]
  MIC: 0.05 µg/mL (≈ 0.119 µM)
Streptococcus pyogenes [2]
  MIC: 0.2 µg/mL (≈ 0.476 µM)
Streptococcus pneumoniae
  MIC: 0.05 µg/mL (≈ 0.119 µM)
Staphylococcus aureus [3]
  MIC: 0.1 µg/mL (≈ 0.238 µM)
Klebsiella pneumoniae
  MIC: 0.4 µg/mL (≈ 0.951 µM)
Escherichia coli; [11]
  MIC: 0.2 µg/mL (≈ 0.476 µM)
Enterococcus faecalis
  MIC: 0.2 µg/mL (≈ 0.476 µM)
Streptococcus pyogenes [4]
  PD50: 9 mg/kg
Pseudomonas aeruginosa
  MIC: 3.1 µg/mL (≈ 7.37 µM)
Providencia rettgeri
  MIC: 1.6 µg/mL (≈ 3.81 µM)

## CCNC(C)C1CCN(c2cc3c(c(N)c2F)c(=O)c(C(=O)O)cn3C2CC2)C1 (racemic)
Streptococcus pyogenes [5]
  PD50: 5 mg/kg
Enterobacter cloacae; [6]
  MIC: 0.1 µg/mL (≈ 0.248 µM)
Staphylococcus aureus [1]; [7]
  MIC: 0.025 µg/mL (≈ 0.0621 µM)
Streptococcus pyogenes [2]; [8]
  MIC: 0.013 µg/mL (≈ 0.0323 µM)
Streptococcus pneumoniae; [9]
  MIC: 0.013 µg/mL (≈ 0.0323 µM)
Staphylococcus aureus [3]; [7]
  MIC: 0.05 µg/mL (≈ 0.124 µM)
Klebsiella pneumoniae; [10]
  MIC: 0.2 µg/mL (≈ 0.497 µM)
Escherichia coli; [11]
  MIC: 0.1 µg/mL (≈ 0.248 µM)
Enterococcus faecalis; [12]
  MIC: 0.05 µg/mL (≈ 0.124 µM)
Streptococcus pyogenes [4]
  ED50: 1 mg/kg
Pseudomonas aeruginosa; [13]
  MIC: 1.6 µg/mL (≈ 3.98 µM)
Providencia rettgeri; [14]
  MIC: 0.8 µg/mL (≈ 1.99 µM)

## CN[C@H](C)[C@H]1CCN(c2c(F)c(N)c3c(=O)c(C(=O)O)cn(C4CC4)c3c2F)C1
Streptococcus pyogenes [5]
  PD50: 13 mg/kg
Enterobacter cloacae
  MIC: 0.2 µg/mL (≈ 0.492 µM)
Staphylococcus aureus [1]
  MIC: 0.05 µg/mL (≈ 0.123 µM)
Streptococcus pyogenes [2]
  MIC: 0.2 µg/mL (≈ 0.492 µM)
Streptococcus pneumoniae
  MIC: 0.2 µg/mL (≈ 0.492 µM)
Staphylococcus aureus [3]
  MIC: 0.1 µg/mL (≈ 0.246 µM)
Klebsiella pneumoniae
  MIC: 0.8 µg/mL (≈ 1.97 µM)
Escherichia coli
  MIC: 0.2 µg/mL (≈ 0.492 µM)
Enterococcus faecalis
  MIC: 0.2 µg/mL (≈ 0.492 µM)
Streptococcus pyogenes [4]
  PD50: 13 mg/kg
Pseudomonas aeruginosa
  MIC: 3.1 µg/mL (≈ 7.63 µM)
Providencia rettgeri
  MIC: 0.8 µg/mL (≈ 1.97 µM)

## CCN[C@H](C)[C@@H]1CCN(c2c(F)cc3c(=O)c(C(=O)O)cn(C4CC4)c3c2OC)C1
Streptococcus pyogenes [5]
  ED50: 3 mg/kg
Enterobacter cloacae; [6]
  MIC: 0.2 µg/mL (≈ 0.479 µM)
Staphylococcus aureus [1]; [7]
  MIC: 0.003 µg/mL (≈ 0.00719 µM)
Streptococcus pyogenes [2]; [8]
  MIC: 0.003 µg/mL (≈ 0.00719 µM)
Streptococcus pneumoniae; [9]
  MIC: 0.003 µg/mL (≈ 0.00719 µM)
Staphylococcus aureus [3]; [7]
  MIC: 0.013 µg/mL (≈ 0.0311 µM)
Klebsiella pneumoniae; [10]
  MIC: 0.4 µg/mL (≈ 0.958 µM)
Escherichia coli; [11]
  MIC: 0.2 µg/mL (≈ 0.479 µM)
Enterococcus faecalis; [12]
  MIC: 0.013 µg/mL (≈ 0.0311 µM)
Pseudomonas aeruginosa; [13]
  MIC: 3.1 µg/mL (≈ 7.43 µM)
Providencia rettgeri; [14]
  MIC: 0.8 µg/mL (≈ 1.92 µM)

## CCN[C@H](C)[C@@H]1CCN(c2nc3c(cc2F)c(=O)c(C(=O)O)cn3-c2ccc(F)cc2F)C1
Streptococcus pyogenes [5]
  ED50: 10 mg/kg
Enterobacter cloacae; [6]
  MIC: 0.8 µg/mL (≈ 1.74 µM)
Staphylococcus aureus [1]; [7]
  MIC: 0.05 µg/mL (≈ 0.109 µM)
Streptococcus pyogenes [2]; [8]
  MIC: 0.2 µg/mL (≈ 0.434 µM)
Streptococcus pneumoniae; [9]
  MIC: 0.2 µg/mL (≈ 0.434 µM)
Staphylococcus aureus [3]; [7]
  MIC: 0.2 µg/mL (≈ 0.434 µM)
Klebsiella pneumoniae; [10]
  MIC: 1.6 µg/mL (≈ 3.47 µM)
Escherichia coli; [11]
  MIC: 0.8 µg/mL (≈ 1.74 µM)
Enterococcus faecalis; [12]
  MIC: 0.4 µg/mL (≈ 0.869 µM)
Streptococcus pyogenes [4]
  ED50: 6 mg/kg
Pseudomonas aeruginosa; [13]
  MIC: 3.1 µg/mL (≈ 6.73 µM)
Providencia rettgeri; [14]
  MIC: 3.1 µg/mL (≈ 6.73 µM)

## CCN[C@H](C)[C@H]1CCN(c2cc3c(cc2F)c(=O)c(C(=O)O)cn3C2CC2)C1 (mixture of isomers; form 1)
Enterobacter cloacae
  MIC: 0.4 µg/mL
Staphylococcus aureus [1]
  MIC: 0.2 µg/mL
Streptococcus pyogenes [2]
  MIC: 0.2 µg/mL
Streptococcus pneumoniae
  MIC: 0.2 µg/mL
Staphylococcus aureus [3]
  MIC: 0.4 µg/mL
Klebsiella pneumoniae
  MIC: 0.8 µg/mL
Escherichia coli
  MIC: 0.4 µg/mL
Enterococcus faecalis
  MIC: 0.4 µg/mL
Pseudomonas aeruginosa
  MIC: 6.3 µg/mL
Providencia rettgeri
  MIC: 1.6 µg/mL
